Only a selection was taken, and hits are over-represented in it overall.
A1 apoptosis 2 – A1 inhibition read as caspase activation | MEF A1-2A-BIM cells, caspase-Glo luminescence, 3 h; percent of clofoctol response, DMSO zero | caspase activation, % (no concentration beside the values) | 24,000 tested, under 10 active | AID 2465; in the data active = caspase activation above about 5.9%
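Test system – A1-2A-BIM-expressing MEF cells · Input – 2500 cells/well · Medium – RPMI-1640 growth medium with 10% FBS · Compound dosing – 50 nL pinned compound · Timing – 3 h compound exposure at 37 °C · Technique – Caspase-Glo luminescence (DEVD substrate) · Evaluation – Caspase-3/7 activity from luminescence increase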
A number is an active result; 0 = inactive.

SMILES | A1 apoptosis 2
COc1cc(Br)cc(/C=N/NC(=O)c2cccc(C(=O)NO)c2)c1O | 0
[N-]=[N+]=NCc1ccccc1C[C@@]1(C(=O)NCC(O)CO)N=C(c2ccc(OCCCO)cc2)O[C@@H]1c1ccccc1 (some centres not stated) | 5.9
COc1ccc([Si](C)(C)[C@@H]2[C@@H](CCO)O[C@]3(C(=O)N(C)c4c(Br)cc(C)cc43)[C@H]2C)cc1 | 43.6
O=C1C[C@@](C(=O)NCc2ccccc2)(c2ccc([N+](=O)[O-])cc2)[C@@H](c2ccc(CO)cc2)N1C1CCCCC1 | 0
C=CC1c2cc(O)c(OC)cc2CCN1Cc1cc2c(cc1Br)OCO2 (configuration not stated) | 0
COc1ccc([Si](C)(C)[C@@H]2[C@@H](CCO)O[C@]3(C(=O)N(C)c4ccccc43)[C@H]2C)cc1 | 0
C[C@@H]1CN([C@H](C)CO)C(=O)Cc2cc(NC(=O)Nc3ccc(C(F)(F)F)cc3)ccc2O[C@@H]1CN(C)Cc1ccc(C(F)(F)F)cc1 | 0
COC(=O)c1cn(CC(=O)Nc2ccon2)nn1 | 0
O=C(CCCCCC(=O)N/N=C/C1=CCCCC1)NO | 0
O=C(NO)c1ccc(C(=O)N/N=C/c2ccccc2OCCO)cc1 | 0
C#CCN([C@H](/C=C/C1CC1)[C@@H](O)Cc1ccccc1)[C@@H](Cc1ccc(N=[N+]=[N-])cc1)C(=O)OC | 0
COc1ccc([Si](C)(C)[C@@H]2[C@@H](CCO)O[C@]3(C(=O)N(c4ccccc4)c4ccccc43)[C@H]2C)cc1 | 0
O=C(NO)c1ccc(C(=O)N/N=C/Cc2ccccc2)cc1 | 0
O=C(NO)c1ccc(C(=O)N/N=C/c2ccc(-n3ccnc3)cc2)cc1 | 0
O=C(CCCCCC(=O)N/N=C/c1cc(Br)cs1)NO | 0
COc1cccc(OC)c1/C=N/NC(=O)CCCCCCC(=O)Nc1ccccc1O | 0
C=C(C)[C@@H]1CC=C(/C=N/NC(=O)CCCCCC(=O)O)CC1 | 0
[N-]=[N+]=NCc1ccccc1C[C@]1(C(=O)NCC(O)CO)N=C(c2ccc(OCCCO)cc2)O[C@H]1c1ccccc1 (some centres not stated) | 0
COC(=O)[C@@]1(Cc2ccccc2CN=[N+]=[N-])N=C(c2ccc(OCCCO)cc2)O[C@H]1c1ccccc1 | 0
Cc1ccc(S(=O)(=O)Nc2ccc3c(c2)CC(=O)N([C@@H](C)CO)C[C@@H](C)[C@H](CN(C)Cc2ccc(C(=O)O)cc2)O3)cc1 | 0
O=C(NO)c1ccc(C(=O)N/N=C/c2ccc(-c3ccccc3)cc2)cc1 | 0
C[C@H](CO)N1C[C@H](C)[C@H](CN(C)Cc2ccc(C(F)(F)F)cc2)Oc2ccc(NC(=O)Nc3ccc(C(F)(F)F)cc3)cc2CC1=O | 6.6
COC(=O)c1cn(CC(=O)N2CCN(C)CC2)nn1 | 0
C=CCC/C=N/NC(=O)CCCCCCC(=O)O | 0
O=C(c1ccccc1)N1Cc2ccccc2[C@@H]2OC(c3ccc(OCCCO)cc3)=N[C@]2(CCS(=O)(=O)c2ccccc2)C1=O | 0
SMILES | A1 apoptosis 2
CC1(C)C[C@H]2C[C@H]3C(Br)=CC2(CO1)C(=O)[C@]31CO1 | 0
COc1cc(Br)cc(/C=N/NC(=O)CCCCCC(=O)Nc2ccccc2O)c1O | 0
COC(=O)[C@H](Cc1ccc(N=[N+]=[N-])cc1)N1CC2=C[C@H]([C@@H](O)Cc3ccccc3)n3c(=O)n(C)c(=O)n3[C@@H]2[C@@H](C2CC2)O1 | 0
COc1ccc(Br)cc1/C=N/NC(=O)c1ccc(C(=O)NO)cc1 | 0
O=C(NO)c1ccc(C(=O)N/N=C/c2ccc(CO)o2)cc1 | 0
COC(=O)C(CC#Cc1ccc2c(c1)[C@]1(C(=O)N2)[C@H](C(=O)NC[C@H](O)c2ccccc2)[C@H]2C(=O)O[C@H](c3ccccc3)[C@H](c3ccccc3)N2[C@@H]1c1ccc(O)cc1)C(=O)OC | 0
COCCOC(=O)N1C(=O)[C@@]2(c3cc(C#CC4(O)CCCCCC4)ccc31)[C@H](C(=O)NC[C@H](O)c1ccccc1)[C@H]1C(=O)O[C@H](c3ccccc3)[C@H](c3ccccc3)N1[C@@H]2c1ccccc1OCCO | 0
C[C@@H]1CN([C@H](C)CO)C(=O)Cc2cc(NC(=O)Nc3ccc(C(F)(F)F)cc3)ccc2O[C@H]1CN(C)Cc1ccc(C(F)(F)F)cc1 | 0
O=C(NO)c1cccc(C(=O)N/N=C/c2c(O)cc(O)cc2O)c1 | 0
CCCCN(CCCC)c1ccc(/C=N/NC(=O)CCCCCCC(=O)OC)cc1 | 0
COc1ccc([Si](C)(C)[C@H]2[C@H](CCn3cc(CCO)nn3)O[C@@]3(C(=O)N(Cc4ccc(N5CCOC5=O)cc4)c4ccccc43)[C@@H]2C)cc1 | 0
COc1ccc(COC[C@]23NC(=S)N[C@H](c4ccccc4O2)[C@H]3CO[Si](C)(C)C(C)(C)C)cc1 | 0
COCC1=C2[C@@H](c3ccccc3)OB(O)C[C@@H]2[C@@H]2C(=O)N(C)C(=O)[C@@H]2C1 | 0
[N-]=[N+]=NCc1ccccc1C[C@]1(C(=O)N2CCOCC2)N=C(c2ccc(OCCCO)cc2)O[C@H]1c1ccccc1 | 0

Source: PubChem (Broad Institute)
